Converted amounts (≈) assume the structure as drawn. The source made the active and inactive calls. The calls are words filed in the database; no cut-off is given here.
What was measured:
[1] = Activity of AAC(3)-4 (unknown origin) assessed as compound acetylation activity by Ellman's method
[2] = test system: Escherichia coli; test: Antibacterial activity against Escherichia coli MC1061 by microdilution method; assay type: functional
How it was run: (§1)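 Broth microdilution MIC, in μg/mL, against a panel of Gram-positive and Gram-negative strains. Run at least in duplicate.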

[3] = Hemolytic activity against mouse RBC at 62.5 ug/ml after 60 mins; assay type: ADME, cell-based, Erythrocyte; settings: red blood cells, read-out: Activity
[4] = test system: Candida albicans; test: Antifungal activity against azole-susceptible Candida albicans ATCC MYA-2876 after 48 hrs by microbroth dilution method; assay type: functional; settings: ATCC MYA-2876, 48 h
How it was run: (§2)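 Yeast MIC by broth microdilution, run in duplicate. The aminoglycoside compounds are read as MIC-0 (complete inhibition). Azoles are read as MIC-2 (50% inhibition).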

[5] = test system: Mycolicibacterium smegmatis; test: Antibacterial activity against Mycobacterium smegmatis MC2 155 by microdilution method; assay type: functional; settings: str. MC2 155; how it was run: as §1
[6] = test system: Enterobacter cloacae; test: Antibacterial activity against Enterobacter cloacae ATCC 13047 by microdilution method; assay type: functional
How it was run: (§3)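 Broth microdilution MIC against the named bacterial strain, reported in μg/mL; each determination run at least in duplicate.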

[7] = test system: Enterococcus; test: Antibacterial activity against vancomycin-resistant Enterococcus by microdilution method; assay type: functional; how it was run: as §1
[8] = test system: Pseudomonas aeruginosa; test: Antibacterial activity against Pseudomonas aeruginosa ATCC 27853 by microdilution method; assay type: functional; how it was run: as §3
[9] = test system: Staphylococcus aureus; test: Antibacterial activity against methicillin-resistant Staphylococcus aureus by microdilution method; assay type: functional; how it was run: as §1
[10] = test system: Salmonella enterica; test: Antibacterial activity against Salmonella enterica ATCC 14028 by microdilution method; assay type: functional; how it was run: as §3
[11] = test system: Candida albicans; test: Antifungal activity against azole-resistant Candida albicans MYA-1003 after 48 hrs by microbroth dilution method; assay type: functional; settings: MYA-1003, 48 h; how it was run: as §2
[12] = test system: Staphylococcus aureus; test: Antibacterial activity against Staphylococcus aureus NRS22 (USA 600) by microdilution method; assay type: functional; how it was run: as §3
[13] = Hemolytic activity against mouse RBC at 100 to 500 ug/ml after 60 mins; assay type: ADME, cell-based; settings: erythrocyte, 1 h
[14] = test system: Klebsiella pneumoniae; test: Antibacterial activity against Klebsiella pneumoniae ATCC 27736 by microdilution method; assay type: functional; how it was run: as §3
[15] = test system: Candida albicans; test: Antifungal activity against azole-resistant Candida albicans ATCC 64124 after 48 hrs by microbroth dilution method; assay type: functional; settings: ATCC 64124, 48 h; how it was run: as §2
[16] = test system: Serratia marcescens; test: Activity of Serratia marcescens AAC(6')-2d assessed as compound acetylation activity by Ellman's method
[17] = test system: Bacillus subtilis; test: Antibacterial activity against Bacillus subtilis 168 by microdilution method; assay type: functional; settings: subsp. subtilis str. 168; how it was run: as §3
[18] = test system: Staphylococcus epidermidis; test: Antibacterial activity against Staphylococcus epidermidis ATCC 12228 by microdilution method; assay type: functional; how it was run: as §3
[19] = test system: Acinetobacter baumannii; test: Antibacterial activity against Acinetobacter baumannii ATCC 19606 by microdilution method; assay type: functional; how it was run: as §3
[20] = test system: Mycobacterium tuberculosis; test: Activity of Mycobacterium tuberculosis AAC(2')-1c assessed as compound acetylation activity by Ellman's method
[21] = test system: Candida albicans; test: Antifungal activity against azole-susceptible Candida albicans ATCC MYA-2310 after 48 hrs by microbroth dilution method; assay type: functional; settings: ATCC MYA-2310, 48 h; how it was run: as §2
[22] = test system: Staphylococcus aureus; test: Antibacterial activity against Staphylococcus aureus NRS383 (USA 200) by microdilution method; assay type: functional; how it was run: as §3
[23] = test system: Candida albicans; test: Antifungal activity against azole-resistant Candida albicans MYA-1237 after 48 hrs by microbroth dilution method; assay type: functional; settings: MYA-1237, 48 h; how it was run: as §2
[24] = test system: Staphylococcus aureus; test: Antibacterial activity against Staphylococcus aureus NRS382 (USA 100) by microdilution method; assay type: functional; how it was run: as §3
[25] = test system: Mycobacterium tuberculosis; test: Activity of Mycobacterium tuberculosis Eis assessed as compound acetylation activity by Ellman's method
[26] = test system: Staphylococcus aureus; test: Antibacterial activity against Staphylococcus aureus ATCC 29213 by microdilution method; assay type: functional; how it was run: as §3
[27] = Hemolytic activity against mouse RBC at 7.8 ug/ml after 60 mins; assay type: ADME, cell-based, Erythrocyte; settings: red blood cells, read-out: Activity
[28] = test system: Candida albicans; test: Antifungal activity against azole-resistant Candida albicans ATCC 90819 after 48 hrs by microbroth dilution method; assay type: functional; settings: ATCC 90819, 48 h; how it was run: as §2
[29] = Activity of AAC(6')-1e/APH(2'')-1a (unknown origin) assessed as compound acetylation activity by Ellman's method
[30] = test system: Candida albicans; test: Antifungal activity against azole-resistant Candida albicans ATCC 10231 after 48 hrs by microbroth dilution method; assay type: functional; settings: ATCC 10231, 48 h; how it was run: as §2
[31] = test system: Bacillus subtilis subsp. subtilis str. 168; test: Activity of Bacillus subtilis 168 APH(2'')-1a assessed as compound phosphorylation activity by Ellman's method
[32] = test system: Staphylococcus aureus; test: Antibacterial activity against Staphylococcus aureus NRS385 (USA 300) by microdilution method; assay type: functional; how it was run: as §1
[33] = test system: Aspergillus nidulans; test: Antifungal activity against Aspergillus nidulans ATCC 38163 after 48 hrs by microbroth dilution method; assay type: functional; settings: ATCC 38163, 48 h
How it was run: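 Filamentous fungus MIC by broth microdilution, run in duplicate. All compounds are read as MIC-0 (complete inhibition).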

Structure (SMILES): CCCCCCCCCCCCCCCCSC[C@@H]1O[C@@H](O[C@@H]2[C@@H](O)[C@H](O[C@@H]3O[C@@H](CN)[C@H](O)[C@@H](O)[C@@H]3N)[C@@H](N)C[C@H]2N)[C@@H](O)[C@H](N)[C@H]1O (stereo in doubt)
- Activity [1]: inactive
- MIC [2]: > 128 µg/mL
- hemolysis at 1 h, 62.5 ug/ml [3]: 81%
- MIC [4]: 3.9 µg/mL (≈ 5.39 µM)
- MIC [5]: 8 µg/mL (≈ 11 µM)
- MIC [6]: > 128 µg/mL
- MIC [7]: 128 µg/mL (≈ 177 µM)
- MIC [8]: > 128 µg/mL
- MIC [9]: > 128 µg/mL
- MIC [10]: > 128 µg/mL
- MIC [11]: 3.9 µg/mL (≈ 5.39 µM)
- MIC [12]: 128 µg/mL (≈ 177 µM)
- Activity [13]: Toxic
- MIC [14]: > 128 µg/mL
- MIC [15]: 3.9 µg/mL (≈ 5.39 µM)
- Activity [16]: inactive
- MIC [17]: > 128 µg/mL
- MIC [18]: > 128 µg/mL
- MIC [19]: > 128 µg/mL
- Activity [20]: inactive
- MIC [21]: 3.9 µg/mL (≈ 5.39 µM)
- MIC [22]: > 128 µg/mL
- MIC [23]: 3.9 µg/mL (≈ 5.39 µM)
- MIC [24]: 128 µg/mL (≈ 177 µM)
- Activity [25]: inactive
- MIC [26]: > 128 µg/mL
- hemolysis at 1 h, 7.8 ug/ml [27]: 16%
- MIC [28]: 3.9 µg/mL (≈ 5.39 µM)
- Activity [29]: inactive
- MIC [30]: 3.9 µg/mL (≈ 5.39 µM)
- Activity [31]: inactive
- MIC [32]: > 128 µg/mL
- MIC [33]: 1.95 µg/mL (≈ 2.69 µM)

From ChEMBL document CHEMBL3739331, “Synthesis and Bioactivities of Kanamycin B-Derived Cationic Amphiphiles” (J Med Chem, 2015)
